pIC50: −log10 of the molar value. In brackets after ≈: the same amount, converted by molar mass.
Columns and labels:
[1] = Selectivity index, ratio of IC50 for human HepG2 cells to IC50 for chloroquine-resistant Plasmodium falciparum RKL-9 schizont infected in RBC; format: toxicity; conditions: read-out: Ratio IC50
Outline: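 HepG2 in RPMI 1640 with 10% FCS, 5 x 10^2 cells/well, serial dilutions (DMSO stocks) added after 1 h; 7 days at 37°C, 5% CO2; MTT 4 h, formazan in ethanol, absorbance 570 nm; IC50 by non-linear regression, one experiment in duplicate. Index = HepG2 IC50 / RKL-9 antiplasmodial IC50.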

[2] = Inhibition of beta-hematin formation assessed as reduction in acetate buffer-initiated hemozoin formation after 18 hrs by spectrophotometric method relative to control; parameters: concentration or dose not given beside the values; conditions: concentration not given here
Outline: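 Colorimetric β-hematin assay after Ncokazi and Egan. Haemin chloride in DMSO, with compounds at 0.12–5 molar equivalents to haemin and DMSO as control. Reaction started with acetate buffer pH 5.0 and run 18 h at 37°C. Pellet then washed with DMSO to remove unreacted haematin. % inhibition computed from test versus control absorbance. Duplicate determinations.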

Plasmodium falciparum [3] = test: Antimalarial activity against chloroquine-sensitive Plasmodium falciparum MRC-2 schizont infected in RBC measured after 24 to 30 hrs hrs by giemsa staining based light microscopic method; format: functional
Outline: (§1)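 Asynchronous cultures synchronised to rings with 5% aqueous sorbitol, other stages removed by centrifugation; parasitemia about 1% in fresh washed RBCs. Compounds dissolved in DMSO, diluted in RPMI-1640, tested at several concentrations in triplicate; drug-free wells as control. Incubation 37°C in CO2 for 24-30 h until schizont maturation; methanol-fixed Giemsa smears counted under oil immersion; % inhibition, IC50 by probit; n=2.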

Plasmodium falciparum [4] = test: Antimalarial activity against chloroquine-resistant Plasmodium falciparum RKL-9 schizont infected in RBC measured after 24 to 30 hrs hrs by giemsa staining based light microscopic method; format: functional; outline: as §1
HepG2 = test: Cytotoxicity against human HepG2 cells assessed as reduction in cell viability after 7 days by MTT assay; format: cell-based; conditions: HepG2, 168 h
Outline: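 HepG2 cells maintained in RPMI 1640 with 10% FCS. Seeded at 5 x 10^2 cells per well and pre-incubated 1 h at 37°C, 5% CO2. Serial dilutions from DMSO stocks added, with medium and DMSO solvent controls. Cells incubated seven days, then MTT (5 mg/ml) added for 4 h. Formazan dissolved in ethanol, A570 read. IC50 by non-linear regression of % growth against log concentration.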

Staphylococcus aureus = test: Antibacterial activity against Staphylococcus aureus MTCC 3160 after 24 hrs by broth microdilution method; format: functional; conditions: MTCC 3160, 24 h
Outline: (§2)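 Broth microdilution per NCCLS in Mueller-Hinton broth, inoculum 5 x 10^5 CFU/ml. Compounds dissolved in DMSO, twofold serial dilutions made in sterile distilled water. Incubated at 35°C for 24 h. MIC (µg/ml) taken as the lowest concentration with no visible turbidity by unaided eye. Ciprofloxacin as positive control. Three replicates, mean ± SD.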

Bacillus subtilis = test: Antibacterial activity against Bacillus subtilis MTCC 121 after 24 hrs by broth microdilution method; format: functional; conditions: MTCC 121, 24 h; outline: as §2
Escherichia coli = test: Antibacterial activity against Escherichia coli MTCC 51 after 24 hrs by broth microdilution method; format: functional; conditions: MTCC 51, 24 h; outline: as §2
Pseudomonas aeruginosa = test: Antibacterial activity against Pseudomonas aeruginosa MTCC 741 after 24 hrs by broth microdilution method; format: functional; conditions: MTCC 741, 24 h; outline: as §2
Aspergillus niger = test: Antifungal activity against Aspergillus niger MTCC 8189 after 48 hrs by broth microdilution method; format: functional; conditions: MTCC 8189, 48 h
Outline: (§3)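 Fungi grown in Sabouraud liquid medium, inoculum 0.5–2.5 x 10^3 CFU/ml. Broth microdilution per NCCLS using twofold serial dilutions in sterile water from DMSO solutions. Incubated at 35°C for 48 h. MIC (µg/ml) was the lowest concentration with no visible growth by eye. Fluconazole as positive control. Mean ± SD of three replicates.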

Candida albicans = test: Antifungal activity against Candida albicans MTCC 227 after 48 hrs by broth microdilution method; format: functional; conditions: MTCC 227, 48 h; outline: as §3

Row | Structure (SMILES) | selectivity ratio [1] | inhibition [2] [%] | pIC50 (Plasmodium falciparum [3]) | pIC50 (Plasmodium falciparum [4]) | pIC50 (HepG2) | MIC (Staphylococcus aureus) [µg/mL] | MIC (Bacillus subtilis) [µg/mL] | MIC (Escherichia coli) [µg/mL] | MIC (Pseudomonas aeruginosa) [µg/mL] | MIC (Aspergillus niger) [µg/mL] | MIC (Candida albicans) [µg/mL]
1 | CC(C)Oc1ccc(C2CC(c3ccc(O)cc3)=NN2C(=O)c2cccnc2)cc1 (stereo unspecified) | 139 | 78 | 7.42 | 6.47 | 4.34 | 50 (≈ 125 µM) | 75 (≈ 187 µM) | 6.5 (≈ 16.2 µM) | 50 (≈ 125 µM) | 12.5 (≈ 31.1 µM) | 6.5 (≈ 16.2 µM)
2 | COc1ccc(C2CC(c3ccc(O)cc3)=NN2C(=O)c2cccnc2)cc1C (stereo unspecified) | 57.5 | 66 | 7.20 | 6.11 | 4.35 | 25 (≈ 64.5 µM) | 25 (≈ 64.5 µM) | 12.5 (≈ 32.3 µM) | 6.5 (≈ 16.8 µM) | 25 (≈ 64.5 µM) | 50 (≈ 129 µM)
3 | Cc1cc(C)c(C2CC(c3ccc(O)cc3)=NN2C(=O)c2cccnc2)c(C)c1 (stereo unspecified) | 100 | 67 | 7.03 | 6.26 | 4.26 | 12.5 (≈ 32.4 µM) | 12.5 (≈ 32.4 µM) | 6.5 (≈ 16.9 µM) | 6.5 (≈ 16.9 µM) | 25 (≈ 64.9 µM) | 50 (≈ 130 µM)
4 | O=C(c1cccnc1)N1N=C(c2ccc(O)cc2)CC1c1ccc(F)cc1 (stereo unspecified) | 18.1 | < 5 | 5.60 | 5.54 | 4.28 | 12.5 (≈ 34.6 µM) | 3.25 (≈ 8.99 µM) | 6.5 (≈ 18 µM) | 12.5 (≈ 34.6 µM) | 25 (≈ 69.2 µM) | 12.5 (≈ 34.6 µM)
5 | O=C(c1cccnc1)N1N=C(c2ccc(O)cc2)CC1c1ccc(Br)cc1 (stereo unspecified) | 60.5 | 76 | 6.85 | 6.01 | 4.23 | 6.5 (≈ 15.4 µM) | 12.5 (≈ 29.6 µM) | 25 (≈ 59.2 µM) | 12.5 (≈ 29.6 µM) | 25 (≈ 59.2 µM) | 50 (≈ 118 µM)
6 | O=C(c1cccnc1)N1N=C(c2ccc(O)cc2)CC1c1ccc([N+](=O)[O-])cc1 (stereo unspecified) | 7.63 | < 5 | 5.81 | 5.61 | 4.73 | 6.5 (≈ 16.7 µM) | 12.5 (≈ 32.2 µM) | 6.5 (≈ 16.7 µM) | 25 (≈ 64.4 µM) | 25 (≈ 64.4 µM) | 12.5 (≈ 32.2 µM)
7 | CCN(CC)CCCC(C)Nc1ccnc2cc(Cl)ccc12 (stereo unspecified) | – | 87 | – | – | – | – | – | – | – | – | –
8 | O=C(O)c1cn(C2CC2)c2cc(N3CCNCC3)c(F)cc2c1=O [CIPROFLOXACIN] | – | – | – | 6.40 | 4.57 | – | 25 (≈ 75.4 µM) | 12.5 (≈ 37.7 µM) | – | – | –
9 | COc1ccc(OC)c(C2CC(c3ccc(O)cc3)=NN2C(=O)c2cccnc2)c1 (stereo unspecified) | 172 | 71 | 7.40 | 6.48 | 4.25 | 25 (≈ 62 µM) | 25 (≈ 62 µM) | 25 (≈ 62 µM) | 12.5 (≈ 31 µM) | 12.5 (≈ 31 µM) | 75 (≈ 186 µM)
10 | COc1ccc(C2CC(c3ccc(O)cc3)=NN2C(=O)c2cccnc2)cc1 (stereo unspecified) | 76.3 | 54 | 7.23 | 6.25 | 4.37 | 50 (≈ 134 µM) | 75 (≈ 201 µM) | 25 (≈ 67 µM) | 25 (≈ 67 µM) | 12.5 (≈ 33.5 µM) | 50 (≈ 134 µM)
11 | CCc1ccccc1C1CC(c2ccc(O)cc2)=NN1C(=O)c1cccnc1 (stereo unspecified) | 75.1 | 53 | 7.09 | 6.33 | 4.45 | 50 (≈ 135 µM) | 50 (≈ 135 µM) | 12.5 (≈ 33.7 µM) | 25 (≈ 67.3 µM) | 50 (≈ 135 µM) | 100 (≈ 269 µM)
12 | CC(C)c1ccc(C2CC(c3ccc(O)cc3)=NN2C(=O)c2cccnc2)cc1 (stereo unspecified) | 83.3 | 48 | 7.47 | 6.33 | 4.41 | 12.5 (≈ 32.4 µM) | 50 (≈ 130 µM) | 3.25 (≈ 8.43 µM) | 12.5 (≈ 32.4 µM) | 25 (≈ 64.9 µM) | 12.5 (≈ 32.4 µM)
13 | CCCc1ccc(C2CC(c3ccc(O)cc3)=NN2C(=O)c2cccnc2)cc1 (stereo unspecified) | 216 | 81 | 7.66 | 6.72 | 4.38 | 12.5 (≈ 32.4 µM) | 50 (≈ 130 µM) | 12.5 (≈ 32.4 µM) | 12.5 (≈ 32.4 µM) | 25 (≈ 64.9 µM) | 25 (≈ 64.9 µM)
14 | CC(C)c1ccccc1C1CC(c2ccc(O)cc2)=NN1C(=O)c1cccnc1 (stereo unspecified) | 30.1 | 57 | 6.96 | 5.78 | 4.30 | 25 (≈ 64.9 µM) | 12.5 (≈ 32.4 µM) | 3.25 (≈ 8.43 µM) | 12.5 (≈ 32.4 µM) | 25 (≈ 64.9 µM) | 50 (≈ 130 µM)
15 | O=C(c1cccnc1)N1N=C(c2ccc(O)cc2)CC1c1ccc(OCc2ccccc2)cc1 (stereo unspecified) | 4.48 | < 5 | 6.67 | 5.59 | 4.94 | 50 (≈ 111 µM) | 50 (≈ 111 µM) | 25 (≈ 55.6 µM) | 12.5 (≈ 27.8 µM) | 12.5 (≈ 27.8 µM) | 3.25 (≈ 7.23 µM)
16 | COc1ccc(C2CC(c3ccc(O)cc3)=NN2C(=O)c2cccnc2)cc1OC (stereo unspecified) | 213 | 89 | 7.52 | 6.60 | 4.27 | 50 (≈ 124 µM) | 50 (≈ 124 µM) | 50 (≈ 124 µM) | 25 (≈ 62 µM) | 6.5 (≈ 16.1 µM) | 75 (≈ 186 µM)
17 | OC(Cn1cncn1)(Cn1cncn1)c1ccc(F)cc1F [FLUCONAZOLE] | – | – | – | – | – | – | – | – | – | 25 (≈ 81.6 µM) | 12.5 (≈ 40.8 µM)

— ChEMBL document CHEMBL3992561, “Synthesis of 1,3,5-trisubstituted pyrazolines as potential antimalarial and antimicrobial agents” (Bioorg Med Chem, 2017)
